Reference: ChEMBL document CHEMBL1125822, “Quantitative structure-activity relationships of antitumor guanidinothiazolecarboxamides with survival enhancement for therapy in the 3LL Lewis lung carcinoma model” (1991)

The compounds below were run on Lewis lung carcinoma cell line (assay: Compound injected intraperitoneally for 8 days and was tested for mean of increased life span in female BDF mice injected intravenously with 3LL Lewis Lung adenocarcinoma into lateral tail vein before 2 days).
Type: functional, Mus musculus
Method in brief: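 Female BDF1 mice (18–20 g) given 6×10^5 log-phase 3LL cells in 0.2 mL RPMI 1640 by lateral tail vein. Drug suspended in DMSO/saline buffered to pH 7.4, dosed ip once daily on days 2–9 (8 treatments); screening dose 50 mg/kg. Mice monitored daily for survival; ILS (%) = (MST treated/MST vehicle control ×100) − 100; significance by Armitage trend test.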

Compound | ILS
COc1cc2nc(NC(=O)c3csc(N=C(N)N)n3)sc2cc1OC | 5
COc1ccc(Cl)c2sc(NC(=O)c3csc(N=C(N)N)n3)nc12 | 69
COc1ccc2sc(NC(=O)c3csc(N=C(N)N)n3)nc2c1C | 57
COc1ccc(C(F)(F)F)c2sc(NC(=O)c3csc(N=C(N)N)n3)nc12 | 17
Cc1cc(C(F)(F)F)cc2sc(NC(=O)c3csc(N=C(N)N)n3)nc12 | 19
Cc1cc(Cl)cc2sc(NC(=O)c3csc(N=C(N)N)n3)nc12 | 15
N=C(N)Nc1nc(C(=O)Nc2nc3c(F)ccc(F)c3s2)cs1 | 26
N=C(N)Nc1nc(C(=O)Nc2nc3cc(Cl)c(C(N)=O)cc3s2)cs1 | 42
CCOc1ccc2nc(NC(=O)c3csc(N=C(N)N)n3)sc2c1 | 6
CCOc1ccc(F)c2sc(NC(=O)c3csc(N=C(N)N)n3)nc12 | 53
N=C(N)Nc1nc(C(=O)Nc2nc3cc(F)c(F)cc3s2)cs1 | 62
CCCCCS(=O)(=O)c1ccc2nc(NC(=O)c3csc(N=C(N)N)n3)sc2c1 | 30
Cc1cc(C)c2nc(NC(=O)c3csc(N=C(N)N)n3)sc2c1 | 64
CCOc1ccc(Cl)c2sc(NC(=O)c3csc(N=C(N)N)n3)nc12 | 75
COc1ccc2nc(NC(=O)c3csc(N=C(N)N)n3)sc2c1 | 7.5
N=C(N)Nc1nc(C(=O)Nc2nc3c(F)cccc3s2)cs1 | 38
Cl.N=C(N)Nc1nc(C(=O)Nc2nc3ccc(S(N)(=O)=O)cc3s2)cs1 | 1
CCCCOc1ccc2nc(NC(=O)c3csc(N=C(N)N)n3)sc2c1.Cl | 59
CC(C)c1cccc2sc(NC(=O)c3csc(N=C(N)N)n3)nc12.Cl | 24
Cl.N=C(N)Nc1nc(C(=O)Nc2nc3cc([N+](=O)[O-])ccc3s2)cs1 | 57
CC(C)(C)c1ccc2nc(NC(=O)c3csc(N=C(N)N)n3)sc2c1.Cl | 61

Compound | ILS
Cl.N#Cc1ccc2nc(NC(=O)c3csc(NC(=N)N)n3)sc2c1 | 53
Cl.N=C(N)Nc1nc(C(=O)Nc2nc3cc(O)ccc3s2)cs1 | 10
Cl.N=C(N)Nc1nc(C(=O)Nc2nc3cc(F)cc(F)c3s2)cs1 | 22
Cc1c(Cl)ccc2sc(NC(=O)c3csc(N=C(N)N)n3)nc12.Cl | 73
COc1cccc2sc(NC(=O)c3csc(N=C(N)N)n3)nc12.Cl | 45
Cl.N=C(N)Nc1nc(C(=O)Nc2nc3cc(-c4ccccc4)ccc3s2)cs1 | 18
CCOc1ccc2sc(NC(=O)c3csc(N=C(N)N)n3)nc2c1.Cl | 44
Cl.N=C(N)Nc1nc(C(=O)Nc2nc3c(O)cccc3s2)cs1 | 14
Cl.N=C(N)Nc1nc(C(=O)Nc2nc3ccc([N+](=O)[O-])cc3s2)cs1 | 51.7
Cc1ccc(F)c2sc(NC(=O)c3csc(N=C(N)N)n3)nc12.Cl | 53
Cl.N=C(N)Nc1nc(C(=O)Nc2nc3ccc(Cl)cc3s2)cs1 | 58
Cl.N=C(N)Nc1nc(C(=O)Nc2nc3cccc(-c4ccccc4)c3s2)cs1 | 49
Cc1cccc2sc(NC(=O)c3csc(N=C(N)N)n3)nc12.Cl | 44
CCCc1ccc2nc(NC(=O)c3csc(N=C(N)N)n3)sc2c1.Cl | 21.5
Cc1cc2nc(NC(=O)c3csc(N=C(N)N)n3)sc2cc1C.Cl | 18
Cl.N=C(N)Nc1nc(C(=O)Nc2nc3ccccc3s2)cs1 | 15
CCc1cc(C#N)cc2sc(NC(=O)c3csc(N=C(N)N)n3)nc12.Cl | 38
Cl.N=C(N)Nc1nc(C(=O)Nc2nc3ccc(Cl)c(C(F)(F)F)c3s2)cs1 | 69
CCc1ccc2nc(NC(=O)c3csc(N=C(N)N)n3)sc2c1.Cl | 33
CCCCOc1ccc2sc(NC(=O)c3csc(N=C(N)N)n3)nc2c1.Cl | 34.5
CSc1ccc2sc(NC(=O)c3csc(N=C(N)N)n3)nc2c1.Cl | 1

Compound | ILS
CC(C)Oc1ccc2sc(NC(=O)c3csc(N=C(N)N)n3)nc2c1.Cl | 23
CSc1cccc2sc(NC(=O)c3csc(N=C(N)N)n3)nc12.Cl | 9
Cc1c(F)ccc2sc(NC(=O)c3csc(N=C(N)N)n3)nc12.Cl | 62
Cc1cc(F)cc2sc(NC(=O)c3csc(N=C(N)N)n3)nc12.Cl | 29
CS(=O)(=O)c1ccc2sc(NC(=O)c3csc(N=C(N)N)n3)nc2c1 | 1
N=C(N)Nc1nc(C(=O)Nc2nc3cc(Cl)c(Cl)cc3s2)cs1 | 71
COc1cc([N+](=O)[O-])cc2sc(NC(=O)c3csc(N=C(N)N)n3)nc12 | 20
N=C(N)Nc1nc(C(=O)Nc2nc3c(Cl)cccc3s2)cs1 | 18
N=C(N)Nc1nc(C(=O)Nc2nc3cccc(C(F)(F)F)c3s2)cs1 | 35
COc1cc2nc(NC(=O)c3csc(N=C(N)N)n3)sc2cc1Cl | 21
CC(C)c1ccc2nc(NC(=O)c3csc(N=C(N)N)n3)sc2c1 | 38
N=C(N)Nc1nc(C(=O)Nc2nc3cc(F)c(Cl)cc3s2)cs1 | 75
N=C(N)Nc1nc(C(=O)Nc2nc3cc(F)c(O)cc3s2)cs1 | 23
N=C(N)Nc1nc(C(=O)Nc2nc3ccc(-c4ccccc4)cc3s2)cs1 | 67
Cc1ccc2nc(NC(=O)c3csc(N=C(N)N)n3)sc2c1 | 37.3
N=C(N)Nc1nc(C(=O)Nc2nc3cc(Cl)c(F)cc3s2)cs1 | 41
CSc1ccc2nc(NC(=O)c3csc(N=C(N)N)n3)sc2c1 | 25.5
N=C(N)Nc1nc(C(=O)Nc2nc3c([N+](=O)[O-])cccc3s2)cs1 | 30
N=C(N)Nc1nc(C(=O)Nc2nc3ccc(F)cc3s2)cs1 | 38.8
N=C(N)Nc1nc(C(=O)Nc2nc3cc(F)ccc3s2)cs1 | 67.6
N=C(N)Nc1nc(C(=O)Nc2nc3ccc(C(N)=O)cc3s2)cs1 | 1
